Results on 29 molecules are retold here after PubChem BioAssay.

Assay [1] in a line: thallium flux activation in parental CHO cells, counter-screen for KCNQ1 potentiator project (AID 493006;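 active = duplicate-averaged activation above buffer control mean plus 5 SD of those controls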;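 as to activation: fluorescence ratio of max minus min over baseline after K+ and Tl+ depolarization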). As to conditions: parental CHO-K1 cells, FluxOR thallium flux, at 10 µM; active compounds read high. A digest of the protocol: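 Material: untransfected host CHO-K1 cells with FluxOR thallium dye. Timing: overnight 37 °C plating, 90 min RT dye, 20 min compound. Detection: kinetic FluxOR fluorescence, 10 s baseline, 110 s after stimulus. Read-out basis: max-minus-min fluorescence over baseline, percent of buffer-to-R-L3 span. Replicates: duplicate wells per compound, percent values averaged.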
(A counterscreen serves to expose hits that act by an unwanted route or on another target.)

In assay [2] the target is Potassium voltage-gated channel subfamily KQT member 1 (Homo sapiens) (UniProt P51787). As to the kind of experiment: KCNQ1 potassium channel potentiators, confirmation, FluxOR thallium flux, CHO cells, duplicates (AID 493007;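 active = potentiation averaged over duplicate wells exceeding buffer-only control mean by more than 3 SD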;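 as to outcome: cells depolarized by a potassium plus thallium sulfate stimulus after compound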). The following applies: KCNQ1 cell line, FluxOR thallium flux fluorescence, at 10 µM; active compounds read high, % of reference activator effect, buffer zero. A digest of the protocol: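 Test system – KCNQ1-expressing CHO cell line · Incubation – FluxOR dye loading 90 min, compound exposure 20 min, room temperature · Detection – FluxOR Tl+ flux fluorescence, 10 s baseline plus 110 s recording · Controls – buffer-only wells as 0% and R-L3 activator as 100%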
Sequence of Potassium voltage-gated channel subfamily KQT member 1 (Homo sapiens) (P51787 whole entry, looked up): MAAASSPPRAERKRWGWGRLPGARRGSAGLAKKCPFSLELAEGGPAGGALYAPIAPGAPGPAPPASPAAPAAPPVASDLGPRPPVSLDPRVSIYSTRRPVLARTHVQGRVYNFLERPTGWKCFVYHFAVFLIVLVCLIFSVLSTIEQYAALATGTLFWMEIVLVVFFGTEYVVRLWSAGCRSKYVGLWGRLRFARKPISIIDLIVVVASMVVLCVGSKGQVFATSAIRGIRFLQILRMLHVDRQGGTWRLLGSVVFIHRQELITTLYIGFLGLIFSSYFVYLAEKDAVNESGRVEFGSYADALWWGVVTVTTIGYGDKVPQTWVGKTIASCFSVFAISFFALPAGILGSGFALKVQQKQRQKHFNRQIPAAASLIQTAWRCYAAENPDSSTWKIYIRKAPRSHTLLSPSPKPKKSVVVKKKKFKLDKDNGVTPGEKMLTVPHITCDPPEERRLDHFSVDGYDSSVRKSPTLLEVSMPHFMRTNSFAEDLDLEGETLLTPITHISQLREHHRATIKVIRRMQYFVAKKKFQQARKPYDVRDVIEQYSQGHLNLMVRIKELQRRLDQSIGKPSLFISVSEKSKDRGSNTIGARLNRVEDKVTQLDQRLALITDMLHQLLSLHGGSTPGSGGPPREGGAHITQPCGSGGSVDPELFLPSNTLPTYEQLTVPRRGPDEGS

The target of assay [3] is Potassium voltage-gated channel subfamily KQT member 2 (Rattus norvegicus) (UniProt O88943). Nature of the assay: rat KCNQ2 channel potentiation, selectivity assay for KCNQ1 potentiator project, KCNQ2-CHO-K1 cells (AID 493009).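 Also: assay conditions were tuned for KCNQ1 rather than KCNQ2 modulators; signal is max minus min fluorescence divided by baseline after thallium stimulus.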 The following applies: FluxOR thallium flux fluorescence, at 10 µM; active compounds read high, scaled: buffer 0, activator control 100.
Sequence of Potassium voltage-gated channel subfamily KQT member 2 (Rattus norvegicus) (O88943 whole entry, looked up): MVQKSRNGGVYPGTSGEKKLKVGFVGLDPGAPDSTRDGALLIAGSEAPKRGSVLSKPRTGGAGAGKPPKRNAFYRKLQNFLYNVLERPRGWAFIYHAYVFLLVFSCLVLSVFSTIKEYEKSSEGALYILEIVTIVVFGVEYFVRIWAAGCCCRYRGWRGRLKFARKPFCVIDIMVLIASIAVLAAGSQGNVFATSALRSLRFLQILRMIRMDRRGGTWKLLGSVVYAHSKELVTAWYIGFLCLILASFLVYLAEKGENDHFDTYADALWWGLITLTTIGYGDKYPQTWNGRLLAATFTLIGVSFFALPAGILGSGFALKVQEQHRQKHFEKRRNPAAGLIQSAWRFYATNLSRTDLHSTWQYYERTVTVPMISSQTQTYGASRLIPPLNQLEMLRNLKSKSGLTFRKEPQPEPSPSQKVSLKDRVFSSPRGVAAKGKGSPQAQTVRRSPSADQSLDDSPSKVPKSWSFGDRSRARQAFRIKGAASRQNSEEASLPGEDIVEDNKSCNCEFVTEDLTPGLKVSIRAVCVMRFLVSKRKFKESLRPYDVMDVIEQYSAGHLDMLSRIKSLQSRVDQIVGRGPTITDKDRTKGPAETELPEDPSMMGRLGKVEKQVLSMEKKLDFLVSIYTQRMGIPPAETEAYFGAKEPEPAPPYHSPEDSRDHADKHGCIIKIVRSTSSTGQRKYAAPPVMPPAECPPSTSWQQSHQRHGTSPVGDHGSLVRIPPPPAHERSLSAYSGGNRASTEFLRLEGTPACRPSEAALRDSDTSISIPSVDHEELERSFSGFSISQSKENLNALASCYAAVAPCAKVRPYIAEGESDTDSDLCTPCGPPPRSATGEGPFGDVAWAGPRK
In assay [4] the target is Potassium voltage-gated channel subfamily KQT member 1 (Homo sapiens) (UniProt P51787). As to the kind of experiment: KCNQ1 channel current potentiators, confirmation, orthogonal assay for KCNQ1 potentiator project, IonWorks patch clamp, KCNQ1-CHO cells (AID 493184;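 active = current rise at least 3 SD above the untreated control mean in each of two repeat wells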;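 as to current potentiation: percent change of the same well's current before compound addition so 0% = no change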). The following applies: automated patch clamp current, at 10 µM; active compounds read high. A digest of the protocol: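 Read-out: Percent current increase versus pre-compound level | Assay system: CHO cells carrying KCNQ1 | Measured by: Automated perforated-patch electrophysiology | Medium: External bath solution at pH 7.4 | Dosing: One dose, 10 µM final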
(Patch clamp records ionic current or voltage across a cell membrane.)

Molecules are shown by their SMILES. Activity calls are given as the source filed them.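 The calls were made as follows, unless noted: active = mean duplicate potentiation above the buffer control mean plus 5 SD of buffer wells; inactive = the rest.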

As for `COc1ccccc1C(=O)Nc1ccnn1C1CCN(CCCC2CCCC2)CC1`, the outcome in assay [1], in assay [2], in assay [3] and in assay [4] was inactive.

Consider `Cc1cc(Cl)ccc1OCc1n[nH]c(=S)n1C1CCCCC1`, for which the activation in assay [1] is 190% (active). The results for the potentiation in assay [2] and in assay [3] were 129% (active) and 212% (active), respectively. Further, the outcome in assay [4] was inactive.

With `CC1(C)CC(=O)C2=C(C1)c1c(ccc3ccccc13)NC2c1cc([N+](=O)[O-])cc([N+](=O)[O-])c1O` (stereo unspecified), the outcome in assay [1], in assay [2], in assay [3] and in assay [4] was inactive.

Regarding `COc1cc(-c2nnc(COC(=O)c3cccn3C)o2)cc(OC)c1OC`, the result in assay [1], in assay [2], in assay [3] and in assay [4] was inactive.

With `CCOC(=O)Cc1csc(NC(=O)CSc2nnnn2-c2ccc(C)cc2C)n1`, the outcome in assay [1], in assay [2], in assay [3] and in assay [4] was inactive.

Take `CC(C)n1cc(NC(=O)c2cc(-c3ccccc3)on2)cn1`: the activation in assay [1] was 182% (active). For the same molecule, the potentiation in assay [2] is 35.5% (active); in assay [3] it was 236% (active). In assay [4], the outcome was inactive.

As for `CC(Oc1ccc(Cl)cc1Cl)C(=O)NC(=S)N1CCc2ccccc21` (stereo unspecified), in assay [1], the activation is 151% (active). For the same molecule, the potentiation is 120% (active) in assay [2] and 172% (active) in assay [3]. Besides, the outcome in assay [4] was inactive.

`O=S(=O)(CC(CN1CCCC1)N1CCCC1)c1ccc2ccccc2c1` (stereo unspecified): the result in assay [1], in assay [2], in assay [3] and in assay [4] was inactive.

Consider `COc1ccc(NC(=S)N2CCC(C(O)(c3ccccc3)c3ccccc3)CC2)cc1`, for which the result in assay [1], in assay [2] and in assay [4] was inactive. Also, the potentiation in assay [3] was 186% (active).

As to `CN(CC(=O)Nc1c(Cl)cccc1Cl)C(=O)c1n[nH]c2ccccc12`, the result in assay [1], in assay [2], in assay [3] and in assay [4] was inactive.

For `COc1cccc(C(=O)NNC(=O)C(=O)Nc2ccc(OC)cc2OC)c1`, in assay [1], the activation was 178% (active). In addition, the figures for the potentiation in assay [2] and in assay [3] were 41% (active) and 202% (active), respectively. Besides, the result in assay [4] was inactive.

Turning to `Cc1ccc(C)c(NC(=S)N/N=C2/CCCCc3ccccc32)c1`, the activation in assay [1] was 140% (active). In addition, the potentiation in assay [2] was 37% (active); in assay [3] it was 164% (active). The outcome in assay [4] was inactive.

For the molecule `C/C(N)=C(/C#N)C(=O)CSc1nc2ccccc2c(=O)n1Cc1ccc(F)cc1`, in assay [1], the activation was 178% (active). For the same molecule, the potentiation was 48.5% (active) in assay [2] and 194% (active) in assay [3]. The outcome in assay [4] was inactive.

Take `Oc1[nH]c2c(Cl)cc(Cl)cc2c1N=NC(=S)NCC1CCCO1` (stereo unspecified): the activation in assay [1] is 346% (active). Besides, the potentiation is 277% (active) in assay [2] and 454% (active) in assay [3]. In addition, the result in assay [4] was inactive.

Take `CCCc1ccc2oc(C(=O)N(C)CCn3ccnc3C)c(C)c2c1`: the outcome in assay [1], in assay [2], in assay [3] and in assay [4] was inactive.

On to `Oc1c(Br)cc(Br)cc1C=NCc1ccc(F)cc1`, for which, in assay [1], the activation is 153% (active). The result in assay [2] and in assay [4] was inactive. For the same molecule, in assay [3], the potentiation is 146% (active).

As for `Cc1nc(SCC(=O)NCC2CCCO2)c2c3c(sc2n1)CCCC3` (stereo unspecified), in assay [1], the activation was 158% (active). Also, the potentiation in assay [2] was 55% (active); in assay [3], 197% (active). The result in assay [4] was inactive.

On to `COc1ccc(-c2csc(NC(=O)C3=NN(c4ccccc4)C(=O)CC3)n2)cc1`, for which the outcome in assay [1] and in assay [3] was inactive. In assay [2], the potentiation is 146% (active). For the same molecule, in assay [4], the current potentiation is 101% (active).

Regarding `O=C(O)CSc1c2c(nc3cc(C(=O)Nc4cccc(C(F)(F)F)c4)ccc13)CCC2`, the result in assay [1], in assay [2], in assay [3] and in assay [4] was inactive.

Consider `Cc1[nH]n(-c2ccccc2)c(=O)c1/C=N/N(c1ccccc1)c1ccccc1`, for which the result in assay [1], in assay [3] and in assay [4] was inactive. Further, the potentiation in assay [2] was 47% (active).

`Cc1ccc(C(=O)CC(=O)COc2ccc(Cl)cc2)cc1`: the result in assay [1] and in assay [4] was inactive. For the same molecule, the figures for the potentiation in assay [2] and in assay [3] were 184% (active) and 252% (active), respectively.

For the molecule `O=C(c1ccccc1NS(=O)(=O)c1ccc(Br)cc1)N1CCOCC1`, in assay [1], the activation is 306% (active). Further, the potentiation is 112% (active) in assay [2] and 326% (active) in assay [3]. The outcome in assay [4] was inactive.

For the molecule `Cn1ccnc1SCC(=O)NC1CC1`, the outcome in assay [1], in assay [2], in assay [3] and in assay [4] was inactive.

For the molecule `O=C(O)c1c2c(nc3ccccc13)/C(=C/c1cccc([N+](=O)[O-])c1)CCC2`, the activation in assay [1] was 172% (active). Moreover, the potentiation was 64% (active) in assay [2] and 199% (active) in assay [3]. Moreover, the result in assay [4] was inactive.

As for `S=c1nc(C2CC2)[nH]c2ccccc12`, the activation in assay [1] is 414% (active). The potentiation in assay [2] is 83.5% (active); in assay [3] it was 351% (active). For the same molecule, the result in assay [4] was inactive.

Turning to `CNC(=S)Nc1sc2c(c1C(=O)OC)CCC2`, the activation in assay [1] is 252% (active). Also, the figures for the potentiation in assay [2] and in assay [3] were 89.5% (active) and 287% (active), respectively. Besides, in assay [4], the outcome was inactive.

Turning to `COc1ccc(C(=O)CC(=O)C(=O)Nc2ccc(C)c(Cl)c2)cc1`, the activation in assay [1] is 138% (active). For the same molecule, in assay [2], the potentiation is 26% (active). Also, the result in assay [3] and in assay [4] was inactive.

As to `CC1(C)CC2CC(C)(CN2C(=S)NC(=O)c2ccccc2Cl)C1` (stereo unspecified), in assay [1], the activation is 341% (active). In addition, the values for the potentiation in assay [2] and in assay [3] were 154% (active) and 426% (active), respectively. Besides, the result in assay [4] was inactive.

With `FC(F)Sc1nc2ccccc2[nH]1`, the activation in assay [1] was 154% (active). Also, the result in assay [2], in assay [3] and in assay [4] was inactive.
